The whole screen tested about 310,000 compounds, of which about 1,100 (0.35%) were called active.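 How the source made its calls: active means fluorescence ratio B-score, a plate-corrected score, at least three library SD, with initial intensity B-score within 5 SD; inactive means the rest.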 The entries come from a sample that favours actives as a whole.

Potassium voltage-gated channel subfamily KQT member 1 (Homo sapiens), sequence (P51787 whole entry, looked up): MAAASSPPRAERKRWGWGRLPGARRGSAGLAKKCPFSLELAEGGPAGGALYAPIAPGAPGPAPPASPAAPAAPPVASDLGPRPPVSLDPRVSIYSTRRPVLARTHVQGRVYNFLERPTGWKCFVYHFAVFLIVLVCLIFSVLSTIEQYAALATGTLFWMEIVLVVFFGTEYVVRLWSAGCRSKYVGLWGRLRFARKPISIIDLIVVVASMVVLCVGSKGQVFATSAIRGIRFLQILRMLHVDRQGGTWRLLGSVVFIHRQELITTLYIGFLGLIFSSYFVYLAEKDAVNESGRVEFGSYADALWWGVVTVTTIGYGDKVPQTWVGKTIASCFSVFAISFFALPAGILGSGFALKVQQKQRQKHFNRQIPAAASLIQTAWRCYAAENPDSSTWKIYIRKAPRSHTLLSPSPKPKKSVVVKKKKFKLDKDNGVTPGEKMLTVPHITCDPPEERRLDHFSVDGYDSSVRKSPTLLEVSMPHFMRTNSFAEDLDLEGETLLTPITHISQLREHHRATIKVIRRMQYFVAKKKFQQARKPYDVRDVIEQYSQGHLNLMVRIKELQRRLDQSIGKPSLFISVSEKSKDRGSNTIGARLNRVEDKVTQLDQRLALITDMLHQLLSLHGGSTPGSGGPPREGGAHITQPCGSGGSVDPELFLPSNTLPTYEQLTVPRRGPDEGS

The target of this assay is Potassium voltage-gated channel subfamily KQT member 1 (Homo sapiens) (UniProt P51787). Nature of the assay: human KCNQ1 current enhancers – cell-based, thallium flux, high-throughput, primary screen (AID 2648). The following applies: CHO-K1 KCNQ1, thallium flux FluxOR fluorescence, at 10 µM; hits give high values. The essentials:
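Assay system: stable KCNQ1 CHO-K1 line; medium: assay buffer, equal DMSO in all wells; timing: 90 min dye loading and 20 min compound exposure, both at room temperature; technique: kinetic FluxOR thallium fluorescence, 10-s 1-Hz baseline, 110-s post-stimulus read; read-out basis: B score of baseline-normalized fluorescence ratio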
`COc1cc(-n2c(=S)[nH]c3ccc(C)cc3c2=O)c(Cl)cc1Cl`: the B-score was 8 (active).
`CC(Cc1ccccc1)NC=O` (stereo not given): the B-score entry is “inactive”.
`CCN(CC)C(=O)c1ccc(NC(=O)c2sccc2-c2ccccc2)cc1`: the B-score result is “inactive”.
`C/C=C/CC1(CC)C(=O)NC(=S)NC1=O`: the B-score entry is “inactive”.
The entry for `Cc1ccc2c(c1)C1CN(C)CCC1N2C(=O)Cn1nnc(-c2ccccc2F)n1` (stereo not given) is “inactive”.

The record behind these values is PubChem BioAssay AID2648 (Johns Hopkins Ion Channel Center, 2010).
